# What was measured:
# [1] = Cytotoxicity against African green monkey Vero cells measured by MTT assay; type: toxicity, cell-based; settings: African green monkey (Chlorocebus sabaeus)
# How it was run: (§1)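 Vero, HepG2 and mouse J774A.1 cells grown in RPMI 1640 with 10% FBS. MTT read-out in 96-well format.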
# [2] = Selectivity index, Ratio of IC50 for Vero cells over MIC for Mycobacterium tuberculosis H37Rv; type: toxicity; settings: monkey
# [3] = test system: Mycobacterium tuberculosis; assay: Antimycobacterial activity against Mycobacterium tuberculosis H37Rv measured by MABA assay; type: functional
# How it was run: (§2)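 Microplate Alamar Blue assay against replicating M. tuberculosis H37Rv or clinical isolates. MIC is the lowest concentration giving ≥90% reduction in fluorescence relative to the mean of replicate bacterium-only controls.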
# [4] = test system: Mycobacterium tuberculosis; assay: Antimycobacterial activity against Mycobacterium tuberculosis 14862 clinical isolate measured by MABA assay; type: functional; how it was run: as §2
# [5] = test system: Mycobacterium tuberculosis; assay: Antimycobacterial activity against Mycobacterium tuberculosis 13946 clinical isolate measured by MABA assay; type: functional; how it was run: as §2
# [6] = Metabolic stability in mouse hepatocytes assessed as half-life at 1 uM measured by LC-MS/MS analysis; type: ADME, cell-based, Hepatocyte
# How it was run: (§3)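 Compound at 1 µM with hepatocytes at 1 million cells/mL final; human hepatocytes are mixed donor, mouse are male. Incubated at 37 °C in CO2 at ~100 rpm. Sampled at 0, 15, 30, 60, 90 and 120 min, quenched in ice-cold ACN/MeOH with internal standard. Parent remaining measured by LC-MS/MS.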
# [7] = Metabolic stability in human hepatocytes assessed as compound remaining at 1 uM measured by LC-MS/MS analysis; type: ADME, cell-based, Hepatocyte; settings: read-out: Stability; how it was run: as §3
# [8] = Metabolic stability in human hepatocytes assessed as half-life at 1 uM measured by LC-MS/MS analysis; type: ADME, cell-based, Hepatocyte; how it was run: as §3
# [9] = target: Voltage-gated inwardly rectifying potassium channel KCNH2 (Homo sapiens, UniProt Q12809); assay: Inhibition of hERG; type: toxicity
# Chain of Voltage-gated inwardly rectifying potassium channel KCNH2 (Q12809 whole entry): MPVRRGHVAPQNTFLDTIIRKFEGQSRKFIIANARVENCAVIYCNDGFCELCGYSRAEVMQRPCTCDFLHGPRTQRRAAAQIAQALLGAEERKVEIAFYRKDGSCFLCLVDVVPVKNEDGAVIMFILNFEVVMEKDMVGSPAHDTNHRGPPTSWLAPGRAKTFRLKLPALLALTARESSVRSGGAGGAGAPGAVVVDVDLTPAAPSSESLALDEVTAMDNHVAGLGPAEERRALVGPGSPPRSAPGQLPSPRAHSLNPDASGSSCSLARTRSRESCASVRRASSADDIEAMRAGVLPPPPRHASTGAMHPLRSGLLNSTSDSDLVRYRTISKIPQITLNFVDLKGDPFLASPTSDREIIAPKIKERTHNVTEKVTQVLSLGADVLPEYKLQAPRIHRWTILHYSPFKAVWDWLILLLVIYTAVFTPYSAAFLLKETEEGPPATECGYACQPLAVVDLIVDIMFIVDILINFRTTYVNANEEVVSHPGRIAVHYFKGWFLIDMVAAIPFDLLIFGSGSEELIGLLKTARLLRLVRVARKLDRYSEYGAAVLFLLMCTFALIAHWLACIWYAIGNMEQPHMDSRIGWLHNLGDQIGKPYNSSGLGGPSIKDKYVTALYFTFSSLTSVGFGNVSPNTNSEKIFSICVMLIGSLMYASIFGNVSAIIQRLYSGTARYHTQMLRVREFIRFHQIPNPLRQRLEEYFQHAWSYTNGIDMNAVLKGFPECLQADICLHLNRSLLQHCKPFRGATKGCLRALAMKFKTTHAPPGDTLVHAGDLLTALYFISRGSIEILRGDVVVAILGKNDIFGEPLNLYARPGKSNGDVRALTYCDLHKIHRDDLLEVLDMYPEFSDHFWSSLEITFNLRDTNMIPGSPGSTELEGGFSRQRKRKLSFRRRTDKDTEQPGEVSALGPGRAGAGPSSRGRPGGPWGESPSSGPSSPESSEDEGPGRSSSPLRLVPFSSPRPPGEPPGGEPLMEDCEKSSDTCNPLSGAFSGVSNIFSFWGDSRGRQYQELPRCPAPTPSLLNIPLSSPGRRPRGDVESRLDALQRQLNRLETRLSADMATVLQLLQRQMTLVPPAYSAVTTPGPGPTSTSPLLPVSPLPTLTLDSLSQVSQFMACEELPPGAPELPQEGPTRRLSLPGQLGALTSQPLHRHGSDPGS
# How it was run: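 Electrophysiological recording of hERG current at 30, 10, 3.0, 1.0 and 0.3 µM, run in duplicate for IC50.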
# [10] = Metabolic stability in mouse hepatocytes assessed as compound remaining at 1 uM measured by LC-MS/MS analysis; type: ADME, cell-based, Hepatocyte; settings: read-out: Stability; how it was run: as §3
# [11] = Cytotoxicity against human HepG2 cells measured by MTT assay; type: toxicity, cell-based; how it was run: as §1
# [12] = Cytotoxicity against mouse J774.A1 cells measured by MTT assay; type: toxicity, cell-based; how it was run: as §1
Compound,IC50 [1] [µg/mL],selectivity ratio [2],MIC [3] [µg/mL],other results
CCN(C)S(=O)(=O)c1ccc(C(=O)Nc2sccc2C(=O)NC(=O)OC)cc1,10.4,21,0.49,–
CCOC(=O)NC(=O)c1ccsc1NC(=O)c1ccc(S(=O)(=O)Nc2ccc(Br)cc2)cc1,–,–,2.79,–
CCOC(=O)NC(=O)c1ccsc1NC(=O)c1ccc(S(=O)(=O)Nc2nccs2)cc1,–,–,7.64,–
COC(=O)NC(=O)c1ccsc1NC(=O)c1ccc(S(=O)(=O)N2CCCC2)cc1,39.4,395,0.1,–
C[C@H]1COc2c(N3CCN(C)CC3)c(F)cc3c(=O)c(C(=O)O)cn1c23.C[C@H]1COc2c(N3CCN(C)CC3)c(F)cc3c(=O)c(C(=O)O)cn1c23.O [LEVOFLOXACIN],–,–,0.33,MIC [4]: 1.87 µg/mL; MIC [5]: 1.94 µg/mL
CCOC(=O)NC(=O)c1ccsc1NC(=O)c1ccc(S(=O)(=O)Nc2ccc(C)cc2)cc1,–,–,3.56,–
COC(=O)NC(=O)c1ccsc1NC(=O)c1ccc(S(=O)(=O)N2CCC(c3ccccc3)CC2)cc1,–,–,> 32,–
Cc1ccnc(NC(=O)c2ccsc2NC(=O)c2ccc(S(=O)(=O)N3CCCCC3)cc2)n1,32.8,137,0.24,half-life at 1 µM [6]: 7.9 min; remaining at 1 µM [7]: 41.2%; half-life at 1 µM [8]: 23.4 min; IC50 [9]: 1.7 µM; remaining at 1 µM [10]: 7.3%
COC(=O)NC(=O)c1ccsc1NC(=O)c1ccc(S(=O)(=O)NC23CC4CC(CC(C4)C2)C3)cc1,–,–,1.96,–
COC(=O)NC(=O)c1ccsc1NC(=O)c1ccc(S(=O)(=O)N2CCC(O)CC2)cc1,–,–,3.67,–
CCOC(=O)NC(=O)c1ccsc1NC(=O)c1ccc(S(=O)(=O)N2CCCCCC2)cc1,3.42,143,0.024,–
CCOC(=O)NC(=O)c1ccsc1NC(=O)c1ccc(S(=O)(=O)Nc2ccc(F)cc2)cc1,20.5,21,0.98,–
Cc1ccnc(NC(=O)c2ccsc2NC(=O)c2ccc(S(=O)(=O)N3CCOCC3)cc2)n1,42.7,49,0.87,–
CCOC(=O)NC(=O)c1ccsc1NC(=O)c1ccc(S(=O)(=O)N2CCC2)cc1,> 64,> 1310,0.049,MIC [4]: 0.062 µg/mL; MIC [5]: 0.06 µg/mL
COC(=O)NC(=O)c1ccsc1NC(=O)c1ccc(S(=O)(=O)N2CCC(C)CC2)cc1,9.13,40,0.23,–
CCOC(=O)NC(=O)c1ccsc1NC(=O)c1ccc(S(=O)(=O)Nc2ccc(OC(F)(F)F)cc2)cc1,–,–,26.3,–
O=C(NC(=O)c1ccsc1NC(=O)c1ccc(S(=O)(=O)N2CCOCC2)cc1)OCC(F)(F)F,–,–,30.4,–
CCCOC(=O)NC(=O)c1ccsc1NC(=O)c1ccc(S(=O)(=O)N2CCOCC2)cc1,–,–,2.45,–
COC(=O)NC(=O)c1ccsc1NC(=O)c1ccc(S(=O)(=O)N2CCC(OC)CC2)cc1,18,601,0.03,IC50 [11]: 46.1 µg/mL; IC50 [12]: 54.9 µg/mL; MIC [4]: 0.44 µg/mL; MIC [5]: 0.25 µg/mL; IC50 [9]: 8.9 µM
CN[C@@H]1[C@H](O[C@H]2[C@H](O[C@H]3[C@H](O)[C@@H](O)[C@H](N=C(N)N)[C@@H](O)[C@@H]3N=C(N)N)O[C@@H](C)[C@]2(O)C=O)O[C@@H](CO)[C@H](O)[C@H]1O [STREPTOMYCIN],–,–,0.49,MIC [4]: > 2 µg/mL; MIC [5]: > 2 µg/mL

# Source: ChEMBL document CHEMBL5154717, “Identification of thiophene-benzenesulfonamide derivatives for the treatment of multidrug-resistant tuberculosis” (Eur J Med Chem, 2022)
